Test results taken from ChEMBL document CHEMBL4513216, “Probing the Open Global Health Chemical Diversity Library for Multistage-Active Starting Points for Next-Generation Antimalarials” (ACS Infect Dis, 2020).

Assay: Toxicity liver stage against HepG2, at 10uM
Type: cell-based
Parameters: test concentration 10 uM, cell line HepG2-A16-CD81EGFP
Details: human, HepG2-A16-CD81EGFP cells; read-out: INHIBITION
Method in brief: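 Uninfected HepG2-A16-CD81EGFP cells, 3 × 10^3 per well, 1536-well, plated on prespotted compound at 10 μM final, parasite-free screening media added to match infected plates; puromycin 10 μM positive, DMSO 0.5% negative; run in parallel with 48 h PbLuc assay at 37 °C, 5% CO2; viability by CellTiter-Glo luminescence, normalized to controls.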

| SMILES | cytotoxicity at 10 µM |
| --- | --- |
| COCCN1CCc2ccccc2NCCC1=O | -2.51% |
| Cc1cc(C)n(CCN2CCN(C(=O)c3cc4ccccc4o3)CC2)n1 | -3.97% |
| Cc1oncc1C(=O)N1CC[C@H]2[C@H](CO[C@@H]2CNS(C)(=O)=O)C1 | 0.0508% |
| O=C(CSc1nc2c(cnn2CCO)c(=O)[nH]1)N1CCCCCC1 | -15.4% |
| CNC(=O)CS(=O)(=O)C1CCN(S(=O)(=O)C2CC2)CC1 | -16.7% |
| CCOCC(=O)N1C[C@@H]2COC[C@H](c3nc(C)no3)[C@@H]2C1 | -11.1% |
| CCn1nc(C)c2nc(C(C)C)nc(NC)c21 | 7.19% |
| COCCNC(=O)c1cc(C(C)C)nc(N2CCCC2)n1 | 5.03% |
| CC(C)C(=O)NCCCn1ncc2c(Cl)cccc21 | -21.6% |
| CC(C)N1CCCC1c1csc(N)n1 (stereo unspecified) | 2.33% |
| Cc1ccc(CN2CCOC(c3cnccn3)C2)s1 (stereo unspecified) | -2.81% |
| O=C1CC(C(=O)Nc2nnc(-c3ccoc3)[nH]2)c2ccccc2N1 (stereo unspecified) | 0.841% |
| CC(C)c1noc(CNc2ccccc2CC(=O)N(C)C)n1 | -10.6% |
| CC(NC(=O)CCN1CCOC1=O)(c1ccccc1)c1ccccc1 | -10% |
| COc1ncnc(N)c1CNCCc1ccc(-n2cccn2)cc1 | -13.3% |
| CC(C)C(C)N(C)C(=O)COc1ccccc1C#N (stereo unspecified) | -3.28% |
| Cc1cnn(CCNCC(O)c2cccc(Br)c2)c1 (stereo unspecified) | 1.66% |
| COCCn1cc(NC(=O)C(C)CCc2ccccc2F)ccc1=O (stereo unspecified) | -3.73% |
| Cc1ccccc1CC(=O)N1CCCn2cncc2C1 | -1.1% |
| O=C(CN1CCOC1=O)N1CC[C@@H](c2ccc3ccccc3c2)[C@H](O)C1 | 0.562% |
| COc1cccc(OCC2CCCN(C(=O)CCCn3cccn3)C2)c1 (stereo unspecified) | 8.12% |
| CC(=O)c1cccc(C(=O)N2C[C@@H](CN3CCCCCC3)[C@@H](CO)C2)c1 | 3.32% |
| CCN(CC)C(=O)[C@@H]1C[C@H](n2cc(-c3cccc(OC)c3)nn2)CN1 | 12.4% |

| SMILES | cytotoxicity at 10 µM |
| --- | --- |
| Cc1[nH]c2ccc(CNc3cc(C(N)=O)ccn3)cc2c1C | -4.73% |
| O=C(O)C1c2nc[nH]c2CCN1Cc1ccc(-c2ccccc2)s1 (stereo unspecified) | -9.35% |
| CCOc1ccc(C(=O)N2Cc3cnc(CC(C)C)nc3C2)o1 | 7.18% |
| CCC(C)CN1CCC(n2cc(C3CCCC3)nn2)CC1 (stereo unspecified) | -2.13% |
| CCc1noc(CN(CC)C(=O)CC2C(=O)NCCN2CC=C(C)C)n1 (stereo unspecified) | 2.24% |
| CSCc1noc(CNC2CCCC(C)(C)C2)n1 (stereo unspecified) | -0.268% |
| CC(c1ccco1)N(C)Cc1cc2cc3c(cc2[nH]c1=O)OCO3 (stereo unspecified) | 2.59% |
| CC(=O)N1C[C@@H](c2ccsc2)[C@@H]2CN(Cc3ccccc3)CC[C@@H]21 | 6.76% |
| CC1CN(Cc2cccnc2)CCN1c1ccc2nncn2n1 (stereo unspecified) | -11.1% |
| Cc1nn(C)c(C)c1CCC(=O)N1CCCC(n2cccn2)C1 (stereo unspecified) | -6.69% |
| CCc1cnc(CN(C(C)=O)C2CCN(CCc3ccccc3)C2)o1 (stereo unspecified) | -8.17% |
| Cc1nnc2n1CCN(C(=O)CN(C)Cc1ccccc1)C2 | -4.56% |
| Cc1cnn(C2CCCN(C(=O)c3ccc(Cn4ccnc4)cc3)C2)c1 (stereo unspecified) | 2.54% |
| Cc1cc(C(=O)N2CCCC(n3cncn3)C2)nn1C (stereo unspecified) | -0.776% |
| COc1ccccc1CCNC(=O)N1CCC(n2cncn2)CC1 | 0.428% |
| CN(C)c1cc(C(=O)N2CCN(S(C)(=O)=O)CC2)ccn1 | -4.46% |
| CC(C)=CCN1CCOC(Cn2nc(C)cc2C)C1 (stereo unspecified) | -9.93% |
| Cc1cccc2c1OCCC2NCc1c(C)nn(C)c1N(C)C (stereo unspecified) | -5.72% |
| Cc1cc(C)n2cc(CN3CCCC3Cn3nc(C)nc3C)nc2n1 (stereo unspecified) | 4.91% |
| Cc1cnn(C2CCCN(C(=O)c3ccnc(N(C)C)c3)C2)c1 (stereo unspecified) | 5.15% |
| CCOc1ccc(Br)cc1C1CCCN1 (stereo unspecified) | 5.01% |
| O=C(c1cccnc1)N1CCC2(CC1)COCCN(c1ncccn1)C2 | 2.66% |
| c1csc(CN2CCO[C@H]3[C@H](OCCN4CCCC4)CC[C@@H]32)n1 | -7.32% |
